PMC3962796 (Environmental science & technology, 2013)
Where two headings read alike, the source gives them in different places.

Experiments:
[1] = format: in vivo, male Sprague-Dawley rats; details: for half-life: male, Sprague-Dawley, rat, inhaled or intranasal, 1.8 ug
How it was run: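 Male Sprague-Dawley rats (237.6 ± 1.6 g; n=4/group) were exposed nose-only to test compound vapor. The vapor came from air at 4.0 L/min bubbled through the neat compound at 25.0°C, then diluted to 10.0 L/min. Exposure was 1 h, a 1 h break, then 1 h. Shams breathed filtered air. Rats were killed 0, 4 and 8 h post exposure, shams at 2 and 6 h. Lung, liver and serum were PLE-extracted and analysed by GC-MS SIM. Results were blank/surrogate-corrected and lipid-normalized. Analysis used t-tests (p<0.05) and Gauss-Newton non-linear regression.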

[2] = cited from earlier work; for half-life after inhalation exposure (tissues overall): administered as part of Aroclor mixture, same duration of inhalation exposure, Figure S2
[3] = two-component exponential decay; blood, liver and muscle; intravenous; cited from earlier work
[4] = first order model fit, lipid weight basis

With Oc1ccc(-c2cccc(Cl)c2)cc1Cl [4-OH-CB11, 3,3′-dichlorobiphenyl-4-ol] the “ratio of 4-OH-CB11 to CB11 in liver” value ([1]; 0 h post exposure) was 0.7±0.0, the “mean liver 4-OH-CB11 level relative to sentinel rats” value ([1]; 4 h group vs sentinel rats) was 15 fold and the “mean liver 4-OH-CB11 level relative to sham rats” value ([1]; 4 h group vs sham-exposed, not statistically significant) was 4 fold. The “ratio of 4-OH-CB11 to CB11 in liver” value ([1]; 4 h post exposure) was 0.9±0.2, the “ratio of 4-OH-CB11 to CB11 in liver” value ([1]; 8 h post exposure) was 1.1±0.1 and the “detection of 4-OH-CB11 in liver” value ([1]; liver of all PCB-exposed animals) was “detected”. The “detection of 4-OH-CB11 in lung” value ([1]; lung samples of exposed rats) was “not detected” and the “detection of 4-OH-CB11 in serum” value ([1]; serum samples of exposed rats) was “not detected”.
In the case of Clc1ccccc1-c1ccccc1 [CB1, monochlorobiphenyl], the “level remaining during the inhalation exposure” value ([2]; Aroclor 1242 vapor inhalation) is given as “barely detectable levels”.
In the case of Clc1ccccc1-c1ccccc1Cl [CB4], the “level remaining during the inhalation exposure” value ([2]; Aroclor 1242 vapor inhalation) is given as “barely detectable levels”.
In the case of Clc1ccc(-c2ccccc2Cl)cc1 [CB8, 2,4′-Dichlorobiphenyl], the “half-life after inhalation exposure (tissues overall)” value [2] is given as 5 to 8 h.
With Clc1cccc(-c2cccc(Cl)c2)c1 [CB11, 3,3′-dichlorobiphenyl] the “C0 (initial concentration) of CB11 in liver” value [1, 4] was 73.6 ng/g l.w, the “C0 (initial concentration) of CB11 in serum” value [1, 4] was 295 ng/g l.w and the “C0 (initial concentration) of CB11 in lung” value ([1]; first order model fit, lipid weight basis, inhalation 106 μg/m^3 for 2 h) was 932 ng/g l.w. The half-life ([1]; liver) was 2.1 h, the half-life ([1]; lung) was 1.9 h and the half-life ([1]; serum) was 1.8 h.
For Clc1ccc(-c2ccc(Cl)cc2)cc1 [CB15, 4,4′-dichlorobiphenyl], the “half-life after inhalation exposure (tissues overall)” value [2] is given as 5 to 8 h.
For Clc1ccc(-c2ccc(Cl)cc2Cl)cc1 [CB28], the “time of peak concentration after exposure” value ([2]; Aroclor 1242 vapor inhalation, suggests redistribution phase) is listed as 1 h.
In the case of Clc1ccc(Cl)c(-c2c(Cl)ccc(Cl)c2Cl)c1Cl [CB136, 2,2′,3,3′,6′6′-hexachlorobiphenyl], the “t½ of initial fast distribution phase” value [3] is listed as 1.7 to 10.6 h and the “t½ of subsequent slower elimination phase” value [3] is listed as 55.2 to 406 h.
In the case of Clc1cc(Cl)c(-c2cc(Cl)c(Cl)cc2Cl)cc1Cl [CB153], the “t½ of initial fast distribution phase” value [3] is given as 1.7 to 10.6 h and the “t½ of subsequent slower elimination phase” value [3] is given as 55.2 to 406 h.
